Bioassay records as filed in PubChem BioAssay.
A selection: hits, their analogues and other compounds. The true share with any hit is near 2%.
Rpn11 block = Rpn11 (human) deubiquitinase inhibition; O00487; human 26S proteasome, Ub4-pepOG fluorescence polarization; 20S core pre-blocked with epoxomicin; inhibition, % at 20 µM; 360,000 tested, 0.59% active; AID 588493;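 active means inhibition at 20 µM, scaled to each plate's controls, above about 33%, limit read from the data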
Target sequence (O00487 whole entry, looked up): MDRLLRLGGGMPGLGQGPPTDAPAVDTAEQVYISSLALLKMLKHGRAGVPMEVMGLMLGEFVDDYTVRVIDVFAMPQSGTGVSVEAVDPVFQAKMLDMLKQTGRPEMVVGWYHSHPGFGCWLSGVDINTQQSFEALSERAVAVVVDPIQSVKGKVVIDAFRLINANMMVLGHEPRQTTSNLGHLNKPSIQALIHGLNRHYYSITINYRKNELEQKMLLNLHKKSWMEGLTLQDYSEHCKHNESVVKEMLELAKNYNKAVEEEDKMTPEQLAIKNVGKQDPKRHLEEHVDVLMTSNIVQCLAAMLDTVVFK
DNMT1 block = inhibitors of human DNMT1; P26358; DNMT1 molecular beacon, Hinp1I cleavage, fluorescence; inhibition (reported as % activation of signal), % at 10 µM; 360,000 tested, 0.83% active; in the data active means inhibition above about 50%
Scp-1 inhibitor = inhibitors of human Scp-1 phosphatase | Q9GZU7 | Recombinant Scp1, phosphopeptide, malachite green phosphate absorbance | inhibition, % at 20 µM | 340,000 tested, 0.88% active | AID 493091;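 active means inhibition above about 50% at 20 µM, limit read from the data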;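 further: plate controls were DMSO wells with enzyme for no effect and wells lacking enzyme for full effect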
Target sequence (Q9GZU7 76-261 limits assumed): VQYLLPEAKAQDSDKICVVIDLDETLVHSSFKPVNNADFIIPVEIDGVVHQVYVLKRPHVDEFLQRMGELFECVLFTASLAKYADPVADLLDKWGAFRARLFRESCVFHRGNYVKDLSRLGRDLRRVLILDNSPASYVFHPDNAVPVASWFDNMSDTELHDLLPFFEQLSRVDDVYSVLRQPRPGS
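Test system: SCP-1 phosphatase catalytic domain, residues 76-261 | Compound dosing: One concentration, 20 µM, with 1.0% DMSO | Schedule: 45 min room-temperature reaction, 5 min colour, 30 min stabiliser | Detection: Absorbance at 630 nm | Read-out basis: % inhibition of SCP-1 phosphate liberation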
STEP inh = inhibitors of human striatal-enriched phosphatase STEP | P54829 | recombinant STEP, OMFP fluorogenic substrate, fluorescence | AID 588621 | 360,000 tested, 0.25% active | inhibition, % at 20 µM;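 active means inhibition at 20 µM, scaled per plate between control wells, above about 37%, limit read from the data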;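 further: 0% = DMSO with enzyme and substrate and 100% = substrate only without enzyme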
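material = STEP tyrosine phosphatase | reagent = fluorogenic phosphatase substrate OMFP at 25 µM final | doses = single compound dose of 20 µM, 1% DMSO final | schedule = 20 min reaction, room temperature, in the dark | measured by = fluorescence, 480/540 nm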
LMPTP inh = LMPTP (human) inhibition | 360,000 tested, 0.22% active | recombinant LMPTP-A, OMFP fluorogenic substrate, fluorescence intensity | inhibition, % at 20 µM | P24666;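 active means compounds that cut the enzyme signal by at least half of the control window in the single-dose screen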;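 further: plate controls were DMSO wells with enzyme plus substrate for no effect and substrate without enzyme for full effect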
Target sequence (P24666 whole entry, looked up): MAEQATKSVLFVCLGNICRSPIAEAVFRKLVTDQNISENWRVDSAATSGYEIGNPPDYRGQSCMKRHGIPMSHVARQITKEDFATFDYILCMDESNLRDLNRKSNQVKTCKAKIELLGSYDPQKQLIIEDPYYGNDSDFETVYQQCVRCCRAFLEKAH
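test system = LMPTP-A | amount = 0.625 nM LMPTP-A final | reagent = fluorogenic phosphatase substrate OMFP at 400 µM final | incubation = 50 min at room temperature | benchmarks = no-enzyme low control, uninhibited high control | medium = Bis-Tris pH 6.0, DTT, detergent | signal = fluorescence intensity of OMFP turnover product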
Active calls of the source: *; . = not tested or not shown; ! = not confirmed by another sample.

SMILES	Rpn11 block	DNMT1 block	Scp-1 inhibitor	STEP inh	LMPTP inh
COc1ccc(C(=O)C[N+]2(C)CCOCC2)cc1	-2.1	-9.7	100.8*	-1.9	0.4
N#Cc1c(-c2c(Cl)cccc2Cl)noc1/C=C/Nc1ccc(C(=O)O)cc1	16.7	18.8	4.5	-1.2	-0.9
Cc1ccc(S(=O)(=O)N2CCC(C(=O)OC(C)C(=O)N(C)c3ccccc3)CC2)cc1C (stereo unspecified)	4.7	-1.2	-8.1	0.3	0.1
O=C(Cc1ccc(F)cc1)N/N=C/c1ccc(-c2ccc(Cl)c(C(=O)O)c2)o1	7.2	0.6	1.6	-3.1	1.2
CC(=O)Nc1ccc(Nc2nc(C(F)(F)F)nc3c2nnn3Cc2ccccc2Cl)cc1	3.2	-2.2	-2.8	-3.6	2.2
N#Cc1nccnc1S(=O)(=O)c1cccs1	.	.	4.0	.	.
Nc1c(S(=O)(=O)O)cc(NC(=O)c2ccccc2)c2c1C(=O)c1ccccc1C2=O	-57.6	39.1	70.6*	33.4	16.1
CC(OC(=O)C1CC(=O)N(Cc2ccco2)C1)C(=O)Nc1ccccc1[N+](=O)[O-] (stereo unspecified)	-0.1	3.7	-10.2	1.4	-1.8
CCc1ccc(C=C2SC(=S)N(CCCC(=O)Nc3ccc(C(=O)O)cc3)C2=O)cc1	2.9	2.0	.	1.0	59.2*
O=c1c2c3nc4ccccc4nc3n(/N=C/c3ccco3)c2ncn1CCC1=CCCCC1	-3.2	3.5	88.0*	-4.9	-1.1
O=C(O)CCCCCNc1nc(-c2ccccc2)nc2ccccc12	1.6	1.5	-4.7	1.2	58.7*
COc1ccc(NS(=O)(=O)c2ccc3c(c2)[C@H]2C=CC[C@H]2[C@@H](c2ccc(C(=O)O)cc2)N3)cc1	8.9	86.6*	14.2	2.6	4.4
COc1ccc(Cc2nnc(NC(=O)Cc3cccs3)s2)cc1OC	1.6	75.3*	69.9*	8.7	17.2
O=C(COc1cccnc1[N+](=O)[O-])Nc1c(Cl)cccc1Cl	3.6	-2.8	-12.4	3.3	-0.5
Cc1cc(/C=N/NC(=O)C(O)(c2ccccc2)c2ccccc2)c(C)n1-c1cccc(C(=O)O)c1	36.8	53.9*	26.7	2.6	1.9
COc1cc(OC)c2c(O)c3c(c(-c4c5c(c(O)c6c(OC)cc(OC)cc46)CO[C@@H](C)[C@H]5O)c2c1)[C@H](O)[C@H](C)OC3	72.4*	100.3*	55.5*	-2.0	51.4*
CCOc1ccc(C2NC(=O)C(C#N)=C(S)N2c2cccc(C)c2)cc1OC (stereo unspecified)	-0.4	-1.9	-6.0	-4.7	0.2
CCCN1C(=O)/C(=c2\sc3nc(=O)c(Cc4ccc(C)cc4)nn3c2=O)c2ccccc21	3.7	1.6	4.9	5.5	3.5
CCCCCCN1CCN(C2CN(Cc3cn(Cc4cccc(C(F)(F)F)c4)nn3)S(=O)(=O)C2)CC1 (stereo unspecified)	.	.	.	.	-0.2
CN(C)C(=O)c1cccc(-c2cnc3c(NC=O)cc(-c4ccccc4N(C)C)cn23)c1	-203.8	140.6*	.	-67.3	-3.9
O=C1CCN2C=Nc3cccc4ccc1c2c34	-173.0	75.6*	-10.4	-67.6	-4.5
NC(=O)c1ccc(NC(=O)CSc2nncn2-c2ccccc2)cc1	-4.2	1.4	-12.8	2.9	-0.8
C=CCN1C(=O)/C(=C2/Sc3ccc(OC)cc3N2C)SC1=Nc1ccccc1	15.5	6.9	-14.2	3.8	-0.2
C=Cc1c(C)c2cc3[nH]c(cc4nc(cc5nc(cc1[nH]2)C(C)=C5CCC(=O)O)C(CCC(=O)O)=C4C)c(C)c3C=C	-16.7	79.4*	63.6*!	1.1	4.7
COc1cc(C(=O)OC(C)C(=O)NC2CCCCC2C)c([N+](=O)[O-])cc1OC (stereo unspecified)	0.2	1.8	7.9	-2.5	0.2
SMILES	Rpn11 block	DNMT1 block	Scp-1 inhibitor	STEP inh	LMPTP inh
O=C(Nc1ccccn1)c1onc2c1CCCC2	0.0	4.0	50.4*	-0.7	1.0
Oc1ccccc1/C=N/[n+]1ccccc1	-6.3	-1.8	103.2*	-1.1	-1.7
COc1cc(C(=O)N2CCCC(c3cc(C(=O)NCc4ccccc4)no3)C2)cc(OC)c1C (stereo unspecified)	1.9	-5.2	.	1.2	0.5
CCc1nc2c(OCc3cccc(Cl)c3)cccn2c1N(C)C(=O)CC(C)C	1.8	-2.5	.	1.7	1.4
COc1ccc(-c2cc(C#N)nc(N3CCNCC3)n2)cc1	11.0	79.4*	-3.5	2.5	15.9
COc1cccc(-n2c(SCc3cc(=O)oc4cc(O)c(O)cc34)nc3ccccc3c2=O)c1	-3.8	30.6	31.9	12.0	52.1*
Cc1ccc(S(=O)(=O)N2[C@H](CC(=O)OCc3ccccc3)OC[C@@H]2C(C)C)cc1	.	.	.	.	3.0
Cc1c2ccncc2cc2c1[nH]c1ccccc12	27.3	29.6	-7.7	2.8	55.4*
Cc1cc(CN2CCCC(N3CCc4ccccc4C3)C2)cc(C)c1O (stereo unspecified)	-5.1	-2.9	-5.1	4.3	10.1
Cc1cc(N2CCN(c3nc(-c4ccccc4)cs3)CC2)c2ccccc2n1	1.7	-8.4	1.6	4.7	81.9*
Cc1cc(C(=O)COC(=O)c2cc(O)c3ccccc3c2O)c(C)n1CC1CCCO1 (stereo unspecified)	-2.0	-30.2	73.5*	0.8	1.9
CC(/C=C/c1ccccc1F)=N\NC(=O)c1ccccc1	-6.8	1.6	-8.6	-0.8	-0.4
CC(=O)N(CC#CCN(C(C)=O)c1ccccc1)c1ccccc1	0.7	-5.0	.	0.4	-1.1
CCOc1ccc(NC(=O)CN(C)C(=O)c2cc(-c3ccco3)nc3ccccc23)cc1OCC	6.0	-0.8	-4.9	1.1	1.6
Cc1cccc(C=Nc2ccc3c4c(cccc24)CC3)c1O	39.8	-9.1	-6.5	-7.9	2.0
COc1cccc(C(C(=O)NC2CCCCC2)N(C(=O)c2csnn2)C2CC2)c1 (stereo unspecified)	4.8	0.3	-1.4	2.6	-0.9
Nc1c(N2CCCC2)cc(Cl)c2nonc12	8.6	78.0*	-5.8	3.8	7.9
O=C(O)CN1C(=O)/C(=C\c2cccc(OCc3ccccc3F)c2)SC1=S	2.0	7.8	-9.1	2.0	0.8
CCOC(=O)NC(NC(=O)OCC)C(=O)c1ccc(F)cc1	-6.9	-4.6	102.3*	-0.2	-2.2
CC(Cc1c[nH]c2ccccc12)C(=O)O (stereo unspecified)	7.2	73.0*	66.3*	5.3	-0.3
O=C(Nc1cccc(O)c1)c1noc2c1CCCCC2	0.1	7.7	-6.3	-4.7	-2.1
CC(C)c1cc(Cn2c3ccccc3c(=O)n2C(C)Cn2cc(COc3ccccc3)nn2)on1 (stereo unspecified)	.	.	.	.	-0.7
Nc1cccc2[nH]c(=O)c3ccccc3c12	6.0	-11.7	2.2	0.1	0.3
CN(C)/C=C1\Oc2ccc3ccccc3c2C1=O	1.2	-1.7	-7.2	0.4	0.5
C[n+]1c(/C=C/c2ccc3c(c2)OCO3)ccc2ccccc21	12.1	2.0	105.1*	-1.4	-0.4
